RAM network inh: inhibitors of the yeast RAM network | actives 1.8% (n = 190,000) | S. cerevisiae dse1pr::URA3 reporter, 5-FOA growth OD615, 2 d; analog-sensitive cbk1-as2 kinase mutant strain | inhibition, % at 50 µM;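 active = inhibition above a set limit, 3 SD over mean compound inhibition, cut at about 8.4% in these data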;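 also: inhibition rescues growth on 5-FOA so higher OD means more RAM inhibition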
Phagocytosis inh: macrophage phagocytosis inhibition; inhibition, % at 5 µM; actives 0.07% (n = 110,000); J774A.1 macrophage IgG-bead phagocytosis, imaging;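 active = inhibition above the mean of the plate negative controls plus 5 SD, cut at about 13% in these data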;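 also: phagocytic index as fraction of beads internalized from green versus red external bead signal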
Yeast lifespan up: yeast lifespan extension. S. cerevisiae growth with nicotinamide, OD615; deaD strain in restrictive glucose medium. inhibition of the nicotinamide effect, % at 10 µM. actives 0.68% (n = 130,000). AID 775;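 active = inhibition above a set limit, placed 3 SD over the median of all compounds, cut at about 26% in these data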
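Test system: DeaD-strain S. cerevisiae / Buffer or medium: restrictive glucose medium / Also added: nicotinamide 1.5 mM / Doses: one concentration, 10 µM, DMSO 0.25% / Schedule: 48 h at 30 °C / Signal: OD615 measurement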
Yeast growth inh: yeast BB579 growth reduction in restrictive medium; actives 0.51% (n = 140,000); AID 804; inhibition, % at 10 µM; S. cerevisiae BB579 growth, OD615, 48 h;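 active = inhibition above a set limit, 3 SD over the mean compound inhibition, cut at about 44% in these data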
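System: Saccharomyces cerevisiae DeaD strain BB579, replicative lifespan model yeast | Buffer or medium: Restrictive glucose-based CSMM-D medium | Times: 4 h preincubation and 48 h exposure at 30 °C | Detection: OD615 turbidity measurement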
RAM efflux-def: RAM network inhibition, efflux-deficient strain | shares compounds with RAM network inh | S. cerevisiae efflux-deficient reporter strain, 5-FOA growth OD615, 2 days | max inhibition, % | 1,200 tested, under 10 active; call rule not given here
Numbers stand for hits; - = inactive; . = no result shown. This is a sample that favours compounds with a hit; in the whole collection about 2.7% have one here.

SMILES	RAM network inh	Phagocytosis inh	Yeast lifespan up	Yeast growth inh	RAM efflux-def
Cc1ccc(C(=O)OCC(=O)Nc2cc(S(=O)(=O)N3CCOCC3)ccc2C)cc1	12	.	.	.	-
CCOCCCNC(=S)N1CCCN(c2nc3cc(C)c(C)cc3cc2C#N)CC1	17	.	.	.	-
CCN(Cc1ccccc1)S(=O)(=O)c1ccc(S(=O)(=O)N(Cc2cccc(OC)c2)CC2CCCO2)cc1 (configuration not stated)	16.2	-	-	-	-
COc1cccc(CN2CCN(Cc3nc(C(C)C)cs3)CC2CCO)c1 (configuration not stated)	-	.	.	.	.
O=C(COC(=O)CNS(=O)(=O)c1ccc2ccccc2c1)Nc1ccccc1Sc1ccccc1	23	-	-	-	-
O=C(OCC#CCSc1nnc(-c2cccc3ccccc23)o1)c1ccco1	17	-	-	-	-
CCOC(=O)CSc1nc2ccccc2c(=O)n1C1CCCC1	13	-	-	-	-
COC(=O)c1nn(-c2cccc(C)c2)c2nnc(Cc3ccc(C)cc3)c(=O)n12	-	-	-	-	.
C/C(=N\NC(=O)c1ccccc1)c1ccc(-n2ccnc2)cc1	-	-	-	-	.
COC(=O)c1ccccc1NC(=O)c1cccc(COc2ccccc2Cl)c1	12	-	-	-	-
CCN(CC)S(=O)(=O)c1cccc(NC(=O)CCSc2ccc(Cl)cc2)c1	14	.	-	-	-
Cc1ccc2c(c1)c(-c1ccccc1)nc1nnnn12	-	.	.	.	.
Nc1nc(-c2ccco2)nn1S(=O)(=O)c1ccc(Cl)cc1	-	.	.	.	.
O=C(c1cc(COc2c(F)cccc2F)on1)N1CCC(c2ccccc2Cl)C1 (configuration not stated)	8.4	.	.	.	.
COc1cc(NC(=O)c2ccc3c(c2)OCO3)c2ncccc2c1	12.3	.	-	-	-
C=CCn1c(=O)c2c3c(sc2n2c(Nc4ccc(OC)cc4)nnc12)CCCC3	-	-	-	-	.
CCCCc1c(C)nc2c(OC)cccc2c1SCCC(=O)O	-	-	-	-	.
Cc1ccc(C)c(NC(=O)COC(=O)CCC(=O)c2cccs2)c1	-	.	.	.	.
Cc1cc(C)cc(N(CC(=O)NC(C)(C)C)C(=O)CNC(=O)c2cccs2)c1	-	.	.	.	.
COCCNC(=O)C(c1ccc(F)cc1)N(C(=O)CCC(=O)Nc1nccs1)c1ccc(C)cc1 (configuration not stated)	12	.	.	.	-
O=C(CCCN1C(=O)/C(=C/c2cccs2)SC1=S)Nc1ccccn1	-	.	.	.	.
COc1cc(C2=NC(CO)(CO)CO2)cc(OC)c1OC	-	.	.	.	.
Cc1cc(C)c(C)c(S(=O)(=O)NC2CCN(Cc3ccccc3)CC2)c1C	-	.	.	.	.
COc1cccc(CNS(=O)(=O)c2ccc(S(=O)(=O)N3CCCC3)cc2)c1	-	.	.	.	.
C/C(N)=C(/C#N)C(=O)CSc1nc2ccccc2c(=O)n1-c1ccc(C)c(Cl)c1	12	-	-	-	-
SMILES	RAM network inh	Phagocytosis inh	Yeast lifespan up	Yeast growth inh	RAM efflux-def
COc1ccnc(N2CCN(c3ccc(Cl)cc3)CC2)c1C#N	14	-	-	-	-
COc1ccc(OC)c(C(=O)CSc2nnc(Cc3cccs3)n2CCc2ccccc2)c1	-	.	-	-	.
COc1ccc(CCN=C(C)C2=C(O)C(c3ccccc3)OC2=O)cc1OC (configuration not stated)	-	.	.	.	.
CN(c1cccc(NC(=O)CN(c2ccc(F)cc2)S(C)(=O)=O)c1)S(C)(=O)=O	13	.	.	.	-
COC(=O)CCSCC(=O)N1N=C(c2ccc(Br)cc2)CC1c1cccc(OC)c1OC (configuration not stated)	13	.	.	.	-
O=C(O)CCCN1C(=O)/C(=C/c2cn(-c3ccccc3)nc2-c2cccs2)SC1=S	12	.	.	.	-
CCCS(=O)(=O)N1CCN(C(=O)c2cccc(OC)c2)CC1	-	-	-	-	.
COc1ccc(OCCNC(=O)c2cccc(Oc3ccc(C(F)(F)F)cc3[N+](=O)[O-])c2)cc1	14	-	-	-	-
COc1cccc(C(=O)N(C)c2nnc(-c3ccncc3)s2)c1	-	.	-	-	.
CC(C)NC(=O)c1c(O)c2ccccc2[nH]c1=O	-	-	-	-	.
COc1ccc(NC(=O)[C@@H](NC(=O)c2ccccc2F)C(C)C)cc1S(=O)(=O)N1CCOCC1	-	.	.	.	.
COC(=O)c1cc(=O)n(CCc2ccccc2)c(=Nc2ccc(F)cc2)s1	12	-	-	-	-
CC(C)CCNC(=O)C(c1ccco1)N(Cc1ccccc1)C(=O)c1snc(C(N)=O)c1N (configuration not stated)	-	-	-	-	.
Cc1ccc(/C=C2\Oc3cc(OC(=O)N4CCOCC4)ccc3C2=O)cc1	-	.	-	-	.
Cc1ccccc1Nc1nc(NCc2ccco2)c2ccccc2n1	-	.	.	.	.
CC1=Nc2ccc(C)cc2/C1=C/c1c(N)n2c(S(=O)(=O)C(C)C)nsc2nc1=O	-	.	.	.	.
COC(=O)c1sc2ncccc2c1OCc1c(Cl)cccc1Cl	-	-	-	-	.
Cc1ccccc1NS(=O)(=O)c1cc(C(=O)NCCSC2CCCCC2)ccc1C	12.8	-	-	-	-
COc1ccccc1C(=O)NCc1ccc(-c2nc3ccccc3s2)cc1	9.1	-	-	-	.
Cc1ccc(NC(=S)N=Nc2c(O)n(C)c3ccc(S(=O)(=O)N4CCOCC4)cc23)cc1C	9.4	-	-	-	.
Cn1c(SCC(=O)N2CCc3ccccc32)nnc1-c1ccc(S(=O)(=O)N2CCCC2)cc1	12	-	-	-	-
CN(C)c1ccc(NS(=O)(=O)c2cc(Cl)ccc2Cl)cc1	-	-	-	-	.
O=C(CSc1nc(-c2ccco2)cc(C(F)(F)F)n1)NCCc1ccccc1	14	-	-	-	-
Cc1ccc(O)c(-c2cc(-c3ccccc3[N+](=O)[O-])[nH]n2)c1	-	-	-	-	.
COc1ccc(CNC(=O)c2cccc(-c3ccc(C)c4ccccc34)n2)cc1	12	.	-	-	-
SMILES	RAM network inh	Phagocytosis inh	Yeast lifespan up	Yeast growth inh	RAM efflux-def
COc1ccc2c(C)cc(SCC(=O)c3ccc4c(c3)OCO4)nc2c1	12	-	-	-	-
COCCNC(=O)C(OC(=O)CC1Sc2ccccc2NC1=O)c1ccccc1 (configuration not stated)	-	.	.	-	.
O=C(CSc1nc2ccccc2s1)N/N=C/c1ccco1	-	-	-	-	.
O=c1oc2cc(OCc3ccc(F)cc3F)ccc2cc1-c1ccc2ccccc2n1	-	.	-	-	.
COc1ccc(C2C(Oc3ccccc3C)C(=O)N2Cc2ccc(F)cc2)cc1OC (configuration not stated)	8.9	-	-	-	.
CCCCN1C(=O)C2(NNc3ccccc3O2)c2ccccc21 (configuration not stated)	14.9	-	-	-	-
Cc1ccc(S(=O)(=O)NCc2ccc3c(c2)cc(C)n3C)cc1	12	-	-	-	-
CSCCC(NS(=O)(=O)c1ccc(Cl)cc1)C(=O)OCC(=O)N(C(C)C)C(C)C (configuration not stated)	-	-	-	-	.
CCOc1ccc(C(=O)NCC(=O)N2CCc3ccccc3C2)cc1OCC	-	.	.	.	.
CCN(CC)S(=O)(=O)c1ccc(NC(=O)COC(=O)c2ccc(Br)o2)cc1	47	.	-	-	-

Source: PubChem (several laboratories)
